Test results from ChEMBL document CHEMBL1135571, “Synthesis and optimization of a new family of type 3 17 beta-hydroxysteroid dehydrogenase inhibitors by parallel liquid-phase chemistry” (J Med Chem, 2002).
Values joined by “and” are separate entries in the source; they are usually repeats but may differ in a detail not shown here. Equal values may be shown once.

Legend:
[1] = Proliferative activity against Shionogi(AR+) cells at 0.1 uM concentration; assay type: functional
[2] = Proliferative activity against Shionogi(AR+) cells at 1 uM concentration; assay type: functional
[3] = biological target: T1, 17-beta-hydroxysteroid dehydrogenase type 3 (Homo sapiens, UniProt P37058); assay: The ability to inhibit the Type-3 17-beta- hydroxysteroid dehydrogenase activity in transfected human embryonic kidney (HEK)-293 cells experiment 3; assay type: cell-based, HEK293
T1 sequence (P37058 whole entry): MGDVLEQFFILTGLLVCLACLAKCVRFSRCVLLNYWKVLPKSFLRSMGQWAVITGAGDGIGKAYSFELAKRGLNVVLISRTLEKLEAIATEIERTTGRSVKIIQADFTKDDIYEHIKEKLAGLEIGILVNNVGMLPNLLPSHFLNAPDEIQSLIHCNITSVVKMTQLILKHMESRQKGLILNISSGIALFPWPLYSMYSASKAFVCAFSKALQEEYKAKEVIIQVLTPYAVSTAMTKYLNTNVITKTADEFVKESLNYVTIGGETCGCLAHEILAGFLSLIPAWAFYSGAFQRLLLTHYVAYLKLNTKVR
How it was run: (§1)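 Type 3 17β-HSD expressed by calcium phosphate transfection in HEK-293 cells. Cells sonicated in 50 mM sodium phosphate pH 7.4 with 20% glycerol and 1 mM EDTA, then spun at 10 000g for 1 h; the 100 000g microsomal pellet is the enzyme source. Assay at 37 °C in the same buffer with 5 mM NADPH and 0.05 μM [14C]Δ4-dione. Labeled testosterone formed is measured; […].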

[4] = Proliferative activity against Shionogi (AR+) cells at 0.1 uM concentration; assay type: functional
[5] = biological target: T1, 17-beta-hydroxysteroid dehydrogenase type 3; assay: Concentration to inhibit 50% activity of the Type-3 17-beta- hydroxysteroid dehydrogenase
How it was run: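 Microsomal fraction from HEK-293 cells transfected with type 3 17β-HSD, prepared by sonication and differential centrifugation (10 000g, then 100 000g) in 50 mM sodium phosphate pH 7.4, 20% glycerol, 1 mM EDTA. Incubated at 37 °C with 5 mM NADPH, 0.05 μM [14C]Δ4-dione and a range of inhibitor concentrations. Labeled testosterone formed is measured; IC50 is computed from the 50% inhibition point.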

[6] = Proliferative activity against Shionogi (AR+) cells at 1 uM concentration; assay type: functional
[7] = biological target: T1, 17-beta-hydroxysteroid dehydrogenase type 3; assay: The ability to inhibit the Type-3 17-beta- hydroxysteroid dehydrogenase activity in transfected human embryonic kidney (HEK)-293 cells experiment 2; assay type: cell-based, HEK293; how it was run: as §1
[8] = biological target: T1, 17-beta-hydroxysteroid dehydrogenase type 3; assay: Ability to inhibit the Type-3 17-beta- hydroxysteroid dehydrogenase activity transfected in human embryonic kidney (HEK)-293 cells experiment 3; assay type: cell-based, HEK293
[9] = biological target: T1, 17-beta-hydroxysteroid dehydrogenase type 3; assay: Ability to inhibit the Type-3 17-beta- hydroxysteroid dehydrogenase activity transfected in human embryonic kidney (HEK)-293 cells experiment 2; assay type: cell-based, HEK293

Structure (SMILES)	inhibition at 0.1 µM [1] [%]	inhibition at 1 µM [2] [%]	inhibition at 0.1 µM [4] [%]	IC50 [5]	inhibition at 1 µM [6] [%]	other results
C[C@]12CC[C@@H](O)C[C@H]1CC[C@@H]1[C@@H]2CC[C@]2(C)C(=O)CC[C@@H]12 [ETIOCHOLANOLONE]	14	2	–	–	–	IC50 [3]: 182 nM
CCCC(=O)N(CC1C2CC3CC(C2)CC1C3)C[C@@]1(O)CC[C@@]2(C)C(CC[C@@H]3[C@@H]2CC[C@]2(C)C(=O)CC[C@@H]32)C1 (stereo partly drawn)	–	–	7	35 nM and 57 nM	96	–
CCCCCCCCN(C[C@@]1(O)CC[C@@]2(C)C(CC[C@@H]3[C@@H]2CC[C@]2(C)C(=O)CC[C@@H]32)C1)C(=O)C1CC1 (stereo partly drawn)	–	–	0	–	0	IC50 [7]: 57 nM
C[C@]12CC[C@@]3(CC1CC[C@@H]1[C@@H]2CC[C@]2(C)C(=O)CC[C@@H]12)CN(CC(CN1CCOCC1)OC(=O)CCC1CCCC1)C(=O)O3 (stereo partly drawn)	4	6	–	74 nM	–	–
C[C@]12CCC(=O)C=C1CC[C@@H]1[C@@H]2CC[C@]2(C)C(=O)CC[C@@H]12 [ANDROSTENEDIONE]	–	–	–	–	–	IC50 [8]: 489 nM; IC50 [9]: 650 nM
C[C@]12CC[C@](O)(CN(CC3CCCCC3)C(=O)C3CC3)CC1CC[C@@H]1[C@@H]2CC[C@]2(C)C(=O)CC[C@@H]12 (stereo partly drawn)	–	–	1	85 nM	0	–
CCCCN(CC1C2CC3CC(C2)CC1C3)C[C@@]1(O)CC[C@@]2(C)C(CC[C@@H]3[C@@H]2CC[C@]2(C)C(=O)CC[C@@H]32)C1 (stereo partly drawn)	3	7	–	80 nM	–	–
C[C@]12CC[C@](O)(Cc3ccccc3)CC1CC[C@@H]1[C@@H]2CC[C@]2(C)C(=O)CC[C@@H]12 (stereo partly drawn)	27	100	–	–	–	IC50 [3]: 98 nM
